Activity data for one compound are collected here from ChEMBL document CHEMBL3856186, “Partial Activation and Inhibition of TRPV1 Channels by Evodiamine and Rutaecarpine, Two Major Components of the Fruits of Evodia rutaecarpa” (J Nat Prod, 2016).

What all share (type): cell-based
For assay [1], the target named is Transient receptor potential cation channel subfamily V member 1 (Rattus norvegicus) (UniProt O35433). Kind of assay: Partial antagonist activity at rat TRPV1 expressed in HEK293 cells assessed as effect on capsaicin-induced inward current at 10 uM by whole-cell patch clamp method (reference value: -327.4 +/- 52.3 pA/pF). The essentials: (§1)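 HEK293 cells transiently expressing rat TRPV1 (EGFP cotransfected) were patched in whole-cell mode 1 day post-transfection. Cells were held at −60 mV in Ca2+-containing standard bath (pH 7.4) at ~25 °C. Capsaicin-evoked peak current amplitude was quantified. Sigmoidal curve fitting gave EC50 or IC50 values.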
Chain of Transient receptor potential cation channel subfamily V member 1 (Rattus norvegicus) (O35433 whole entry): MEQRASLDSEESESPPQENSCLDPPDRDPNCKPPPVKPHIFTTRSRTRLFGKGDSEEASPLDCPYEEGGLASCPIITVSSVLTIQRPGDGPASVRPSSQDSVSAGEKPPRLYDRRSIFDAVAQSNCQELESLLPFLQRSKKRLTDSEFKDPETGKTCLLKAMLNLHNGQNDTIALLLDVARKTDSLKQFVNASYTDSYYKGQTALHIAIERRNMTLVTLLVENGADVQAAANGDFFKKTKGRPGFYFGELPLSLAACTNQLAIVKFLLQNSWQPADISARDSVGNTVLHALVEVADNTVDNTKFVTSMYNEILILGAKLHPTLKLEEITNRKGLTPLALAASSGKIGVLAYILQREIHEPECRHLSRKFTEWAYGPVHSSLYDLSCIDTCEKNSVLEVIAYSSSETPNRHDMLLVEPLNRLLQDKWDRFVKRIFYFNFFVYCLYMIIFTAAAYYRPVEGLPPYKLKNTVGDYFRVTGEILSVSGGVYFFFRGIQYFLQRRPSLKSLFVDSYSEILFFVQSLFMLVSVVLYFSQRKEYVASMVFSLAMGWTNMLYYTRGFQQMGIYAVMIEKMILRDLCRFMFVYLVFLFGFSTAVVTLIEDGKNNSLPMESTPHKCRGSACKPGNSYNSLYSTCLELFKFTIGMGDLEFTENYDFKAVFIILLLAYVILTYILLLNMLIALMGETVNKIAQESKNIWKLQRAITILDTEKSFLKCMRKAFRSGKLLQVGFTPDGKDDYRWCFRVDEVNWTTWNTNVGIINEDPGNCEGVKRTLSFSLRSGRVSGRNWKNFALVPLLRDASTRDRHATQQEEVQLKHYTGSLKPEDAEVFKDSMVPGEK

Assay [2] shares this target. Kind of assay: Partial antagonist activity at rat TRPV1 expressed in HEK293 cells assessed as effect on capsaicin-induced inward current at 0.6 uM by whole-cell patch clamp method (reference value: -151.2 +/- 33 pA/pF). The method in brief:
as §1

The target is the same in assay [3]. Kind of assay: Partial antagonist activity at rat TRPV1 expressed in HEK293 cells assessed as effect on capsaicin-induced inward current at 0.1 uM by whole-cell patch clamp method (reference value: -151.2 +/- 33 pA/pF). The method in brief:
as §1

The target is the same in assay [4]. Kind of assay: Partial antagonist activity at rat TRPV1 expressed in HEK293 cells assessed as effect on capsaicin-induced inward current at 10 uM by whole-cell patch clamp method (reference value: -431 +/- 43.1 pA/pF). The essentials: as §1
Assay [5] shares this target. Kind of assay: Partial antagonist activity at rat TRPV1 expressed in HEK293 cells assessed as effect on capsaicin-induced inward current at 0.6 uM by whole-cell patch clamp method (reference value: -327.4 +/- 52.3 pA/pF). The method in brief: as §1
Assay [6] shares this target. Kind of assay: Partial antagonist activity at rat TRPV1 expressed in HEK293 cells assessed as effect on capsaicin-induced inward current at 0.1 uM by whole-cell patch clamp method (reference value: -480.7 +/- 96.9 pA/pF). The method in brief: as §1
For assay [7] the target is unchanged. Put plainly: Partial antagonist activity at rat TRPV1 expressed in HEK293 cells assessed as effect on capsaicin-induced inward current at 1 uM by whole-cell patch clamp method (reference value: -[…] +/- […] pA/pF).
Assay [8] shares this target. Kind of assay: Partial antagonist activity at rat TRPV1 expressed in HEK293 cells assessed as effect on capsaicin current density at 10 uM at -60 mV holding potential in absence of extracellular calcium by whole-cell patch-clamp method (reference value: -2407.7 +/- 850.6 pA). The method in brief:
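Whole-cell clamp at −60 mV was done on rat TRPV1-transfected HEK293 cells (1 day) using a calcium-free bath (5 mM EGTA, no CaCl2, pH 7.4) at ~25 °C. Capsaicin-evoked peak current was measured.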

The target is the same in assay [9]. Put plainly: Partial antagonist activity at rat TRPV1 expressed in HEK293 cells assessed as effect on capsaicin-induced inward current at 1 uM by whole-cell patch clamp method. The essentials:
as §1

Assay [10] shares this target. Kind of assay: Partial antagonist activity at rat TRPV1 expressed in HEK293 cells assessed as effect on capsaicin-induced inward current at 0.6 uM by whole-cell patch clamp method (reference value: -[…] +/- […] pA/pF).
The target is the same in assay [11]. Put plainly: Partial antagonist activity at rat TRPV1 expressed in HEK293 cells assessed as effect on capsaicin-induced inward current at 1 uM by whole-cell patch clamp method (reference value: -431 +/- 43.1 pA/pF). The method in brief:
as §1

Assay [12] has the same target. Kind of assay: Agonist activity at rat TRPV1 channel expressed in HEK293 cells assessed as reversal potential at 10 uM and -60 mV holding potential by whole-cell patch-clamp method. The method in brief: (§2)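 Rat TRPV1 cDNA and an EGFP reporter were cotransfected into HEK293 cells, with recording 1 day later. Whole-cell voltage clamp was run at room temperature (~25 °C) in standard bath (2 mM CaCl2, pH 7.4) with a KCl/MgATP/EGTA pipette solution. Steps from −100 to +100 mV (100 ms) gave I–V curves. Agonist was applied until desensitization, and peak current was scored. EC50 came from a sigmoidal fit.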

The target is the same in assay [13]. Put plainly: Partial antagonist activity at rat TRPV1 expressed in HEK293 cells assessed as effect on capsaicin current density at 0.5 uM pretreated for 180 sec followed by capsaicin addition at -60 mV holding potential in presence of extracellular calcium by whole-cell patch-clamp method (reference value: -327.4 +/- 52.3 pA/pF). The essentials:
as §1

Assay [14] has the same target. Put plainly: Partial antagonist activity at rat TRPV1 expressed in HEK293 cells assessed as effect on capsaicin-induced inward current at 10 uM by whole-cell patch clamp method. The method in brief: as §1
Assay [15] shares this target. Kind of assay: Partial antagonist activity at rat TRPV1 expressed in HEK293 cells assessed as effect on capsaicin-induced inward current at 1 uM by whole-cell patch clamp method (reference value: -327.4 +/- 52.3 pA/pF). The essentials: as §1
For assay [16] the target is unchanged. Kind of assay: Partial antagonist activity at rat TRPV1 expressed in HEK293 cells assessed as effect on capsaicin-induced inward current at 1 uM by whole-cell patch clamp method (reference value: -7 +/- 2.6 pA/pF). The essentials:
as §1

Assay [17] has the same target. Put plainly: Partial antagonist activity at rat TRPV1 expressed in HEK293 cells assessed as effect on capsaicin-induced inward current at 0.6 uM by whole-cell patch clamp method (reference value: -480.7 +/- 96.9 pA/pF). The essentials: as §1
For assay [18] the target is unchanged. Kind of assay: Partial antagonist activity at rat TRPV1 expressed in HEK293 cells assessed as effect on capsaicin current density at 10 uM pretreated for 180 sec followed by capsaicin addition at -60 mV holding potential in presence of extracellular calcium by whole-cell patch-clamp method (reference value: -327.4 +/- 52.3 pA/pF). The essentials:
as §1

The target is the same in assay [19]. Kind of assay: Agonist activity at rat TRPV1 channel expressed in HEK293 cells assessed as outward rectifying current at 10 uM and -60 mV holding potential by whole-cell patch-clamp method. The essentials: as §2
For assay [20] the target is unchanged. Kind of assay: Partial antagonist activity at rat TRPV1 expressed in HEK293 cells assessed as inhibition of proton-induced channel current at 1 or 50 uM and -60 mV holding potential pretreated for 60 secs prior to proton-challenge by whole-cell patch clamp method (reference value: 185.1 +/- 38.6 pA/pF). The essentials: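 Proton-activated currents were recorded in rat TRPV1-expressing HEK293 cells held at −60 mV in whole-cell mode, with bath buffered to pH 6 with 10 mM MES, at ~25 °C. Peak current amplitude was the read-out.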

The source made the active and inactive calls. The rule behind the calls is not given here.

For the compound `CN1c2ccccc2C(=O)N2CCc3c([nH]c4ccccc34)C21` (stereo not given), the Activity in assay [1] was -160 pA/pF; in assay [2], -81.6 pA/pF; in assay [3], -94.8 pA/pF; in [4], -237 pA/pF; in [5], -208 pA/pF; in assay [6], -416 pA/pF. Moreover, the Activity is -370 pA/pF in assay [7]; -2400 pA/pF in assay [8]; -448 pA/pF in assay [9]; -528 pA/pF in assay [10]; -260 pA/pF in assay [11]; 0 mV in assay [12]. The Activity in assay [13] was -143 pA/pF; in [14], -439 pA/pF; in assay [15] it was -195 pA/pF; in [16] it was -81.7 pA/pF; in assay [17] it was -422 pA/pF; in assay [18] it was -60.3 pA/pF. In addition, the Activity in [20] was -49.1 pA/pF. Moreover, the result in assay [19] was Active.
